Source: ChEMBL document CHEMBL1121428, “Derivatives of 11-(1-piperazinyl)-5H-pyrrolo[2,1-c][1,4]benzodiazepine as central nervous system agents” (1980)
Active and inactive are the calls of the source. The rule behind the calls is not given here.

What was measured:
Mus musculus [1] = experiment: Oral dose required for antagonism of d-amphetamine lethality in grouped mice (GAL); assay type: functional
Summary of the method: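 Drug was given orally to grouped mice challenged with d-amphetamine, and survival (protection from lethality) was recorded. Each test group had 5 to 10 animals. The result is an ED50 with 95% confidence limits, calculated by the arc-sine transformation method of Finney.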

Mus musculus [2] = experiment: Minimum effective dose was measured orally by antagonism of tetrabenazine-induced depression in mice(po); assay type: functional; settings: read-out: MED
Summary of the method: (§1)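 Mice given tetrabenazine to induce depression; test agent given orally to look for antagonism of that depression. The value is the minimum effective dose. Each test group held 5 to 10 animals. The protocol is the same as in the group's earlier publications.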

Rattus norvegicus = experiment: Estimated oral dose depressing motor activity by 50% in rats(po); assay type: functional
Summary of the method: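 Rats dosed orally; spontaneous motor activity recorded. The value is the estimated dose that lowers motor activity by 50%. Each test group held 5 to 10 animals. The protocol is the same as in the authors' earlier reports.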

Mus musculus [3] = experiment: Minimum effective dose was measured orally by antagonism of tetrabenazine-induced depression in mice(po); inact means compound is inactive.; assay type: functional, organism-based; summary of the method: as §1
Mus musculus [4] = experiment: Intraperitoneal dose required for antagonism of d-amphetamine lethality in grouped mice (GAL); assay type: functional; settings: ip
Summary of the method: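 Mice housed in groups received drug intraperitoneally and were scored for protection against d-amphetamine-induced lethality. There were 5 to 10 animals per dose group. The ED50 was the dose protecting 50% of mice. 95% confidence limits came from Finney's arc-sine transformation method.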

SMILES: c1ccc2c(c1)Cn1cccc1C(N1CCNCC1)=N2
- ED50 (Mus musculus [1]): 4.7 mg/kg
- minimal effective dose (Mus musculus [2]): 3.1 mg/kg

SMILES: CN(C)CCCN1c2ccccc2CCc2ccccc21 [IMIPRAMINE]
- minimal effective dose (Mus musculus [2]): 5 mg/kg
- MDD50 (Rattus norvegicus): >50 mg/kg

SMILES: CN1CCN(C2=Nc3cc(Cl)ccc3Nc3ccccc32)CC1 [CLOZAPINE]
- MED (Mus musculus [3]): inactive
- MDD50 (Rattus norvegicus): 21 mg/kg
- ED50 (Mus musculus [4]): 2.2 mg/kg

SMILES: CN1CCN(C2=Nc3cc(Cl)ccc3Cn3cccc32)CC1
- MED (Mus musculus [3]): inactive
- MDD50 (Rattus norvegicus): 12 mg/kg
- ED50 (Mus musculus [4]): 4 mg/kg

SMILES: CN1CCN(C2=Nc3ccccc3Cn3cccc32)CC1
- MED (Mus musculus [3]): inactive
- MDD50 (Rattus norvegicus): 7 mg/kg
- ED50 (Mus musculus [4]): 1 mg/kg

SMILES: CN(C)CCCN1c2ccccc2Sc2ccc(Cl)cc21 [CHLORPROMAZINE]
- MED (Mus musculus [3]): inactive
- MDD50 (Rattus norvegicus): 2.4 mg/kg
- ED50 (Mus musculus [4]): 0.6 mg/kg

SMILES: CN1CCN(C2=Nc3ccc(Cl)cc3Cn3cccc32)CC1
- MED (Mus musculus [3]): inactive
- MDD50 (Rattus norvegicus): 50 mg/kg
- ED50 (Mus musculus [4]): 16 mg/kg
